Tests used:
[1] = tested on: Trypanosoma brucei rhodesiense; assay: Antitrypanosomal activity against Trypanosoma brucei rhodesiense STIB900 trypomastigote forms; assay type: functional, organism-based
L6 = assay: Cytotoxicity against rat L6 cells; assay type: cell-based
Trypanosoma cruzi = assay: Antitrypanosomal activity against LacZ expressing Trypanosoma cruzi Tuluhaen C2C4 amastigotes; assay type: functional, organism-based
[2] = Selectivity index, ratio of IC50 against rat L6 cells to IC50 against Trypanosoma cruzi Tuluhaen C2C4; assay type: toxicity, cell-based; conditions: read-out: Ratio IC50
Summary of the method: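 Selectivity index calculated as the IC50 for L6 cytotoxicity divided by the IC50 for antitrypanosomal activity against T. cruzi amastigotes (Tulahuen C4).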

[3] = tested on: Trypanosoma brucei brucei; assay: Antitrypanosomal activity against Trypanosoma brucei brucei NYSM bloodstream forms incubated for 46 hrs by alamar blue assay; assay type: functional, organism-based
Summary of the method: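 Bloodstream parasites grown in HMI-9 medium with 10% FCS, wild type. Plated at a final density of 0.5 × 10^5 cells/mL with compound dilutions for 46 h, then AlamarBlue added for 2 more h. Fluorescence read at excitation 530 nm, emission 584 nm. IC50 from nonlinear sigmoidal dose–response fit; triplicate runs, reported ± SD.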

Row | IC50 [1] [µM] | IC50 (Trypanosoma cruzi) [µM] | IC50 [3] [µM] | Structure (SMILES) | IC50 (L6) [µM] | selectivity ratio [2]
1 | 35.9 | 0.04 |  | COc1c(C)n(OC)c2c(c1=O)[C@@H](CCCCCc1ccccc1)CC[C@H]2OC | 0.26 | 6.5
2 | 30.4 | 0.02 | 24.1 | COc1c(C)n(OC)c2c(c1=O)[C@@H](CCCCCc1ccccc1)CCC2 | 0.64 | 33.8
3 |  |  | 0.31 | Cc1ccc(C(=O)Nc2ccc(S(=O)(=O)O)c3cc(S(=O)(=O)O)cc(S(=O)(=O)O)c23)cc1NC(=O)c1cccc(NC(=O)Nc2cccc(C(=O)Nc3cc(C(=O)Nc4ccc(S(=O)(=O)O)c5cc(S(=O)(=O)O)cc(S(=O)(=O)O)c45)ccc3C)c2)c1 [SURAMIN] |  | 
4 | 87.9 | 2.2 | > 100 | CCCCCCCC[C@@H]1CCCc2c1c(=O)c(OC)c(CO)n2OC | 22.1 | 10.1
5 | 32.6 | 0.49 | > 100 | CCCCCCCC[C@@H]1CCCc2[nH]c(C)c(OC)c(=O)c21 | 0.75 | 1.5
6 | 55.7 | 3.1 |  | COc1c(OC)c(C)[n+]([O-])c2c1[C@H](CCCCCc1ccccc1)CCC2 | 41.1 | 13.5
7 | 53.3 | 0.1 | > 100 | CCCCCCCC[C@H]1CCCc2c1c(=O)c(OC)c(C)n2OC | 0.19 | 1.9
8 | 38.6 | 1.1 | 31 | CCCCCCCCc1ccc(OC)c2[nH]c(C)c(OC)c(=O)c12 | 25.7 | 22.7
9 | 45.8 | 0.04 | > 100 | CCCCCCCC[C@H]1CC[C@@H](OC)c2c1c(=O)c(OC)c(C)n2OC | 0.07 | 1.8
10 |  | 2.9 |  | O=C(Cn1ccnc1[N+](=O)[O-])NCc1ccccc1 [BENZNIDAZOLE] |  | 
11 | 14.3 | 0.17 | > 100 | CCCCCCCC[C@H]1CCC(=O)c2[nH]c(C)c(OC)c(=O)c21 | 184 | 1080

Row | Structure (SMILES) | IC50 [1] [µM] | IC50 (Trypanosoma cruzi) [µM] | IC50 [3] [µM] | IC50 (L6) [µM] | selectivity ratio [2]
12 | CCCCCCCC[C@H]1CC[C@@H](OC)c2[nH]c(C)c(OC)c(=O)c21 | 38.5 | 0.23 | 80.3 | 0.91 | 4

Source: ChEMBL document CHEMBL3352271, “Antitrypanosomal quinoline alkaloids from the roots of Waltheria indica” (J Nat Prod, 2014)
